By IC50 is commonly meant the concentration at which inhibition is half-maximal.

SMILES strings stand for the structures. The source made the active and inactive calls. The calls are words filed in the database; no cut-off is given here. A value given as a limit tells only on which side of the number the result lay.

We go through one compound from ChEMBL document CHEMBL4414568, “Development of Novel Irreversible Pyruvate Kinase M2 Inhibitors” (J Med Chem, 2019).

One data set concerns NCI-H157. Description: Antiproliferative activity against human NCI-H157 cells assessed as reduction in cell viability incubated for 24 hrs by MTT assay. Format: functional, cell-based. As to conditions: NCI-H157, 24 h. The procedure, abridged:
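Cells seeded at 3,500 per well in 10% FBS and left overnight, then exposed to test agent or vehicle in 5% FBS for 24 h. MTT added for 1 h, then medium swapped for DMSO and absorbance read at 560 nm. Viability given as percent of vehicle-treated control. Run in triplicate.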
For orientation: Tetrazolium assays rely on reduction of a dye to a coloured formazan, in cell work by metabolically active cells.

Data set [1] deals with T1, Citrate synthase, mitochondrial (Homo sapiens) (UniProt O75390).
T1 sequence (whole entry): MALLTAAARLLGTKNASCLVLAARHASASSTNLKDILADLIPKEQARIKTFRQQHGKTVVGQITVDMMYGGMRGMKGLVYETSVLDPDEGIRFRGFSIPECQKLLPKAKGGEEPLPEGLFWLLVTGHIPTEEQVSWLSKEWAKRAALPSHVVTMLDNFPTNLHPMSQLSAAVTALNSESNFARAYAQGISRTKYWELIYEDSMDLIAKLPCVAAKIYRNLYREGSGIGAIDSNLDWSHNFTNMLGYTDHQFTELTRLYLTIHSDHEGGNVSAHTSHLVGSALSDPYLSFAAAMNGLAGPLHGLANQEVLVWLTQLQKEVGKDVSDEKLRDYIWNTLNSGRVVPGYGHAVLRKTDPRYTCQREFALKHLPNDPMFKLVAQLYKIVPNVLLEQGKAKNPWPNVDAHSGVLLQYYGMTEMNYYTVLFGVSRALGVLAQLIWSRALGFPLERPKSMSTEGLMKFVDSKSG
In words: Binding affinity to CS in human PC9 cells incubated for 1 hr by ABPP-SILAC assay. Format: cell-based. The procedure, abridged:
(§1)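 PC-9 cells passaged at least six times in SILAC DMEM with 10% dialyzed FBS plus 100 µg/mL light or 13C/15N-labeled Arg/Lys. Heavy cells got ABPP probe (1 µM) and light cells DMSO, 1 h at 37 °C. Cells mixed 1:1, sonicated, spun at 100,000g, protein normalized to 1 mg/mL. Click biotin-azide, streptavidin bead pulldown 16 h at 4 °C, SDS-PAGE, on-bead trypsin digestion, LC-MS/MS.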

Data set [2] deals with T2, ATP-citrate synthase (Homo sapiens) (UniProt P53396).
T2 sequence (whole entry): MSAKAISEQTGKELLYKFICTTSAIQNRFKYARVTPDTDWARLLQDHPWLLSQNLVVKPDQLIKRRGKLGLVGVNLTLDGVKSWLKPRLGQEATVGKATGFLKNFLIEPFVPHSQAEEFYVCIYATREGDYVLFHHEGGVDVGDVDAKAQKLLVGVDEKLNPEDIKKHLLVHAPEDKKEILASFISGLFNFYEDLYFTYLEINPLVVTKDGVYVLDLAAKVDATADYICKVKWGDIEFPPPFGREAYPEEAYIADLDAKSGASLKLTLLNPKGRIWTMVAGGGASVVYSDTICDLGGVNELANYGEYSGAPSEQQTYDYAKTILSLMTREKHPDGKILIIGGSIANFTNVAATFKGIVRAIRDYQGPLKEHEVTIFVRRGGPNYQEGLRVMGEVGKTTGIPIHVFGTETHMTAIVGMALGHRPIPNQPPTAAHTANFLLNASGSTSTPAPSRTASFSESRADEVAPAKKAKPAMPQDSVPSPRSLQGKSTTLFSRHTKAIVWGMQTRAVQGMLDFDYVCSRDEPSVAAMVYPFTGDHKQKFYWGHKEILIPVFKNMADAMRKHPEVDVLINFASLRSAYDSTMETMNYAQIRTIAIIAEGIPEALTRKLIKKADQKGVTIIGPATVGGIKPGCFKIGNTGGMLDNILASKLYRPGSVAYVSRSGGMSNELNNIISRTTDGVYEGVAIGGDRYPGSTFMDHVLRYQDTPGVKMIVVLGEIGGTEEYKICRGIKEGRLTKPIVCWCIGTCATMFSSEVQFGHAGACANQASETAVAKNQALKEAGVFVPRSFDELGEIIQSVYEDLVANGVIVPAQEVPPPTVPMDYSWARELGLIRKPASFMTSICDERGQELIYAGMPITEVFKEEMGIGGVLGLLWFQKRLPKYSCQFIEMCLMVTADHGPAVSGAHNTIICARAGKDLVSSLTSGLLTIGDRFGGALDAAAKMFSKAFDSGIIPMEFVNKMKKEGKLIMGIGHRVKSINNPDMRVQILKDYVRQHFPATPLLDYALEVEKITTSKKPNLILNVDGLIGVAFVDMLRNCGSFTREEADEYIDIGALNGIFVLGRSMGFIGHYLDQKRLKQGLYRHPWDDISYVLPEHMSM
Description: Binding affinity to ACYL in human PC9 cells incubated for 1 hr by ABPP-SILAC assay. Format: cell-based. The procedure, abridged:
as §1

Data set [3] concerns the target T3, Pyruvate kinase PKM (Homo sapiens, UniProt P14618). Description: Inhibition of recombinant human N-terminal His-tagged PKM1 expressed in Escherichia coli at 0.125 to 0.5 uM using PEP as substrate incubated for 20 mins by OxiRed probe-based colorimetric analysis. The procedure, abridged:
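Recombinant PKM1 or PKM2 incubated with compound at room temperature for 20 min. Remaining activity measured by the same colorimetric kit: PEP + […], PK then pyruvate oxidase, H2O2 read-out. n = 3.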
Target sequence in this assay (P14618 whole entry): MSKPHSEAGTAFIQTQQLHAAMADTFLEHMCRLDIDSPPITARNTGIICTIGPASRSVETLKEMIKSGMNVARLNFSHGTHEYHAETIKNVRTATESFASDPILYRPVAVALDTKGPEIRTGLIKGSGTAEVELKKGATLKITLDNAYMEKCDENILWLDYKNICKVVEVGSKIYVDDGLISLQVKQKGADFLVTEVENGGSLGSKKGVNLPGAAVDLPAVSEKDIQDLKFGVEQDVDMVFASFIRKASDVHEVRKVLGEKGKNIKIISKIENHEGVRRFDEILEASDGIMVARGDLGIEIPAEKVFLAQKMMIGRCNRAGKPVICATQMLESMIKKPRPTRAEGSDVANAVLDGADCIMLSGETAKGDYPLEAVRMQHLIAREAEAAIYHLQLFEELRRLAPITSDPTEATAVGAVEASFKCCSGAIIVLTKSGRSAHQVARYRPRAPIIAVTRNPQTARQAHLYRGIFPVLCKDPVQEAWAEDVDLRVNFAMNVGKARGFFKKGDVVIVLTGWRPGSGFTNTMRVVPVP

In data set [4] the target is T3, Pyruvate kinase PKM. Description: Inhibition of PKM2 in human PC9 cells assessed as reduction in beta-catenin phosphorylation at 0.5 uM incubated for 24 hrs by Western blot analysis. Format: cell-based. The procedure, abridged: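 PC-9 cells seeded at 5 × 10^5 cells/mL; after 24 h given 0–1 µM compound or DMSO for 24 h. Lysates run on 10% SDS-PAGE, transferred to nitrocellulose, probed for PKM2, EGFR, p-STAT3, STAT3, p-β-catenin, β-catenin and β-actin with HRP secondaries, ECL detection.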
Target sequence in this assay (P14618 2-531 limits assumed): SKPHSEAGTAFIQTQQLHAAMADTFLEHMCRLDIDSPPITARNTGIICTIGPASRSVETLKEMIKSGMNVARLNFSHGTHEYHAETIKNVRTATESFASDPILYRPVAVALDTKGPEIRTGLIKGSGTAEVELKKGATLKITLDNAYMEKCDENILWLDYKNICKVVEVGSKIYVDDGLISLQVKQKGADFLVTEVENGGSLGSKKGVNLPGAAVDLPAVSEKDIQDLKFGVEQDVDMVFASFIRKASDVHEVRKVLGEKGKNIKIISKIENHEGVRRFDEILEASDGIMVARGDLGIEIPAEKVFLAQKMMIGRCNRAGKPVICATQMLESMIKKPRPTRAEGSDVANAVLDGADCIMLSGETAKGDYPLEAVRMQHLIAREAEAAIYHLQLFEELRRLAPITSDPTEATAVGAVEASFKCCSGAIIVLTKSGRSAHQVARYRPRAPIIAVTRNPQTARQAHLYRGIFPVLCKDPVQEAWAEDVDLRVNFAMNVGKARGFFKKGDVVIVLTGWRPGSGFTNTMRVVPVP

In a further data set the test system is Mus musculus. Description: In vivo inhibition of PKM2 in human PC9 cells xenografted in athymic nude mouse assessed as reduction in EGFR expression at 10 mg/kg, ip administered once daily for 25 days measured post-last dose by Western blot analysis. Format: functional, organism-based. The procedure, abridged:
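Tumors from PC-9 xenograft nude mice given 10 mg/kg i.p. daily or vehicle for 25 days (n = 8 per group) were lysed for Western blots of PKM2, EGFR, Stat3 and β-catenin. Bands quantified by ImageJ and normalized to GAPDH.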
A general note: A xenograft is tissue or cells of one species grown in another, often human tumour cells in immunodeficient mice.

The target of data set [5] is T3, Pyruvate kinase PKM. Description: Inhibition of N-(4-(3-(3-(Methylamino)-3-oxopropyl)-5-(4'-(prop-2-yn-1-yloxy)-[1,1'-biphenyl]-4-yl)-1H-pyrazol-1-yl)phenyl)propiolamide binding to PKM2 in human PC9 cells at 1 uM preincubated for 1 hr followed by probe addition and measured after 1 hr using antibody by Western blot analysis. Format: cell-based. The procedure, abridged: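 PC-9 cells pretreated with 1 µM compound or DMSO for 1 h, then alkyne probe added at 0.5, 1 or 2 µM for 1 h at 37 °C. Lysates put through Cu-catalysed click with biotin-azide, streptavidin beads 16 h at 4 °C, washes with 0.5% SDS/PBS, 10% SDS-PAGE and PKM2 Western blot.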
Target sequence in this assay (P14618 2-531 limits assumed): as above
On the technique in general: Immunoblotting shows a protein as a band on a membrane.

Take `C#CC(=O)Nc1ccc(-n2nc(CCC(=O)NC)cc2-c2ccc(-c3ccc(C(F)(F)F)cc3)cc2)cc1`: the IC50 in the data set on NCI-H157 is greater than 2000 nM. In addition, the result in data set [1] and in data set [2] was Active. The “inhibition (INH)” value on Pyruvate kinase PKM [3] is “Not Active”. The inhibition result at Pyruvate kinase PKM [4] is “inactive”. The inhibition result with Mus musculus and at Pyruvate kinase PKM [5] was “Active” each time.
